High-throughput results as filed in PubChem BioAssay.
CHOP UPR activ = activators of apoptotic arm of unfolded protein response (CHOP). hit rate 0.34% among 330,000. AID 449763. CHO-CHOP luciferase reporter, UPR activation, luminescence; percent of tunicamycin response over DMSO baseline. activation, % at 10 µM;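 active means at 10 µM dose, activation of 40% or more, normalized to positive control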;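 further: 100% = tunicamycin at 10 µg/mL and 0% = DMSO alone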
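Dosing – one dose, 10 µM in 0.5% DMSO · System – CHO-CHOP cells, stable luciferase reporter of PERK-eIF2a-CHOP signalling · Input – 500 cells/well · Control set – tunicamycin 10 µg/mL final as positive, DMSO-only wells as negative · Timing – 6 h compound treatment, 37 °C · Measure – % activation vs tunicamycin · Technique – luminescence read with Steady-Glo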
CHOP inh = blocks CHOP induction under ER stress | CHO-K1 CHOP-promoter luciferase, tunicamycin-induced, 15-18 h | inhibition, % at 10 µM | hit rate 3.8% among 220,000 | AID 2732;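 active means compounds that reduced the stress-induced luciferase reporter signal by more than about 70% of percent inhibition, limit read from the data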;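 further: 0% = tunicamycin plus vehicle and 100% = wells without tunicamycin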
UPR XBP1 act = adaptive UPR (XBP1) activation | CHO-XBP1 luciferase reporter, IRE1-XBP1 UPR activation, luminescence; percent of tunicamycin response, DMSO as zero | activation, % at 20 µM | hit rate 0.33% among 330,000 | AID 463104;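 active means versus positive control, 20 µM dose yields 30% or more activation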;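 further: 100% = tunicamycin at 10 µg/mL and 0% = DMSO only wells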
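assay system = CHO-XBP1 luciferase reporter cells | amount = 1000 cells/well | buffer or medium = F12 plus 10% FBS | compound dosing = single point, 20 µM final compound, 1% DMSO | incubation = 16-18 h cell attachment at 37 °C, then 6 h compound exposure | detection = Steady-Glo luminescence read | controls = tunicamycin 10 µg/mL and vehicle-only wells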
Cardio protect = protects H9c2 cardiomyocytes from peroxide injury; AID 588492; protection from H2O2 cell death, % at 20 µM; hit rate 0.63% among 360,000; H2O2 injury protection, ATPLite, 2 h;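 active means compounds giving at least 50% protection of heart cells from peroxide-induced death in the single-dose screen, raw or plate-pattern-corrected value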;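 further: 0% = DMSO wells with peroxide and 100% = DMSO wells without peroxide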
hiPSC survival = increases survival of single human iPS cells. hit rate 0.044% among 360,000. survival enhancement, % at 20 µM. AID 602274. hiPSC single-cell survival, ATPlite luminescence; 100% = ROCK inhibitor wells, 0% = DMSO; in the data active means survival enhancement above about 18%;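 further: cells exposed to compounds for 16 hours before the ATP read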
The depositor's hits bear a star; . = no result given. Many of the other results were omitted from the sample, so hits are more common in it than they were.

SMILES | CHOP UPR activ | CHOP inh | UPR XBP1 act | Cardio protect | hiPSC survival
Cc1ccc(OCC(=O)NNC(=O)CSc2ncnc3sc(C)c(C)c23)cc1 | -1.7 | 89.0* | 1.8 | -19.3 | -3.2
Cc1ccc(S(=O)(=O)N2C[C@]3(O)C[C@@H]4C(=O)N(c5ccccc5)C(=O)[C@@H]4C[C@]3(OC(=O)NCC3CCCCC3)C2)cc1 | . | . | . | -5.1 | -1.9
c1ccc(-c2nnc(-c3ccccc3)c(-c3c[nH]c4ccccc34)n2)cc1 | 1.7 | 58.1 | 10.6 | -8.1 | 0.7
Cc1ccc(N=C2SCCCN2C(=O)c2ccco2)cc1Cl | 1.1 | 80.1* | -1.0 | -0.6 | -2.8
COc1ccc(OC)c(CCNC(=O)CCCC(=O)n2ncc3cc(C)ccc32)c1 | 2.4 | . | 2.6 | -4.1 | -0.5
O=C(N/N=C/c1ccccc1O)NC12CC3CC(CC(C3)C1)C2 | 3.5 | . | 8.5 | -11.7 | 0.2
COC(=O)C1CCCN1C(=O)C12CC3CC(CC(C3)C1)C2 (stereo not given) | -1.0 | . | -2.7 | 3.8 | -0.1
CCC(C(=O)OCC(=O)Nc1cc(Cl)cc(Cl)c1)c1ccccc1 (stereo not given) | -2.0 | 91.6* | -3.5 | -14.4 | 3.0
Cc1cc(Cl)c(S(=O)(=O)NC2CCCC2)cc1OCC(=O)NC1CCCCC1 | -0.7 | 70.5* | -2.0 | 2.5 | 1.5
O=C(COC(=O)c1cccc(OC(F)F)c1)Nc1ncccn1 | 2.9 | . | -3.5 | 13.1 | 5.4
CCCC(=O)N(C1CC(C)C(C#N)(C#N)C1(C#N)C#N)N(C)C (stereo not given) | -7.2 | -80.3 | -9.9 | -7.3 | 9.8
C[C@H]1CN([C@@H](C)CO)S(=O)(=O)c2ccc(Br)cc2O[C@H]1CN(C)C(=O)Cc1ccccn1 | . | . | . | 10.5 | 4.5
COc1ccc(C(=O)Nc2cccc(NC(=O)c3ccc(OC)c(OC)c3)n2)cc1OC | 4.0 | . | 2.6 | 53.5* | -0.8
CC1CCC(C(C)C)C(OC(=O)Cn2nnc3c(cnn3-c3ccccc3)c2=O)C1 (stereo not given) | 2.7 | 19.7 | 1.5 | -4.7 | -0.3
Cn1c(-c2ccc(Cl)cc2)cnc1N | -2.4 | 15.0 | -0.5 | 69.2* | -3.2
O=C(OCc1csc(Nc2ccccc2)n1)c1ccc(Cl)cc1 | -1.4 | 74.0* | -1.7 | -12.3 | 0.7
CCc1cc(-c2nnn(-c3cc(C(C)C)ccc3C)c2CC)ccc1-c1cn(CCc2c[nH]c3ccccc23)nn1 | . | . | . | -5.2 | -2.1
O=C(c1ccco1)n1nc(-c2ccccc2)nc1NCc1ccco1 | 3.6 | 80.7* | 4.6 | 0.1 | -3.5
O=C(Cc1ccc(Cl)cc1)N/N=C1\CCCc2ccccc21 | 0.0 | 5.4 | -1.4 | -10.9 | -1.3
O=C(CCS(=O)(=O)c1ccccc1)Nc1nc(-c2ccccn2)cs1 | 0.2 | . | -2.5 | 51.4* | -1.0
Cc1cccc(CN2CCN(C3CN(Cc4cn(Cc5ccccc5C(F)(F)F)nn4)S(=O)(=O)C3)CC2)c1 (stereo not given) | . | . | . | 2.1 | -2.7
CC1CCCCC1NC(=O)c1cc(Cl)nc2ccccc12 (stereo not given) | . | . | . | -2.4 | -0.8
Cc1ccc(-c2cc(C(F)F)nc(NCc3cccs3)n2)cc1 | 0.7 | 90.7* | -2.5 | -12.0 | 1.1
COc1ccc(OCCOC(=O)CCS(=O)(=O)c2ccc(C)cc2)cc1 | -1.0 | . | -0.3 | -0.9 | -0.4
CN(c1ccc(C(=O)N2CCCCC2)cc1)S(C)(=O)=O | -2.2 | 79.1* | -3.5 | 0.0 | -1.3
SMILES | CHOP UPR activ | CHOP inh | UPR XBP1 act | Cardio protect | hiPSC survival
Cc1cccc(NC(=O)c2oc3ccc(S(=O)(=O)N4CCOCC4)cc3c2C)c1C | 0.2 | 9.9 | 0.1 | 76.2* | 1.5
Cc1[nH]c2ccccc2c1CN1CCc2ccccc2C1 | 9.1 | 91.2* | -2.6 | 1.8 | 2.3
O=C(O)CC(C(=O)O)C(=Cc1ccccc1)c1ccccc1 (stereo not given) | . | . | . | -1.2 | 6.6
CCCCC(=O)NC(c1ccccc1Cl)c1ccc2cccnc2c1O (stereo not given) | -0.3 | . | -2.5 | 44.7 | -0.2
Cc1ccc(C(=O)O/N=C(\N)c2ccccc2)c(Cl)c1 | -10.1 | 71.7* | -12.1 | -21.7 | -0.6
Cc1occc1-c1nnc(SCC(=O)c2ccc(F)cc2)n1Cc1ccco1 | 0.7 | 41.8 | -0.2 | -2.0 | -5.0
COc1cc(/C=N/NC(=S)Nc2cccc(Cl)c2C)ccc1OCC(=O)N1CC(C)OC(C)C1 (stereo not given) | 1.2 | -21.4 | -1.5 | 55.2* | 1.3
O=C1NC[C@H](CCCCN2C[C@H](Cc3ccccc3)N(Cc3ccccc3)C(=O)C2=O)N(CCC2CCCCC2)C1=O | . | . | . | . | -0.1
